Assay results from ChEMBL document CHEMBL1133105, “Antimalarial, antitrypanosomal, and antileishmanial activities and cytotoxicity of bis(9-amino-6-chloro-2-methoxyacridines): influence of the linker” (J Med Chem, 2000).

Assays:
[1] = test system: Leishmania infantum; experiment: Percentage of activity against Leishmania infantum at 6.25 uM; Toxic upon mouse primary peritoneal macrophages; assay type: functional, organism-based
In short: (§1)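 Starch-stimulated mouse peritoneal macrophages, 30 000/well, infected after 24 h with spleen-derived L. infantum amastigotes (10:1) together with 2-fold drug dilutions (12.5–1.56 µM). Incubated 7 days at 37 °C, 5% CO2. Wright-stained slides scored microscopically as % reduction of total parasite load or of infected macrophages. Uninfected treated cultures judged microscopically for macrophage toxicity.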

[2] = test system: Leishmania infantum; experiment: Percentage of activity against Leishmania infantum at 1.56 uM; assay type: functional; in short: as §1
[3] = test system: Leishmania infantum; experiment: Percentage of activity against Leishmania infantum at 12.5 uM Concentration; Toxic upon mouse primary peritoneal macrophages; assay type: functional, organism-based; in short: as §1
[4] = test system: Leishmania infantum; experiment: Percentage of activity against Leishmania infantum at 3.13 uM; assay type: functional; in short: as §1
[5] = test system: MRC5; experiment: Cytotoxicity on MRC-5 cells at 12.5 uM; assay type: functional; details: Homo sapiens
In short: (§2)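 MRC-5 human diploid embryonic lung cells seeded at 5 000/well, washed after 24 h, then given 2-fold drug dilutions (25, 12.5, 6.25, 3.13 µM) in RPMI + 5% FCS, final DMSO below 0.5%. Incubated 7 days at 37 °C, 5% CO2. MTT colorimetric read-out, scored as % reduction of absorbance at 540 nm versus untreated controls.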

[6] = test system: MRC5; experiment: Cytotoxicity on MRC-5 cells at 25 uM; assay type: functional; details: Homo sapiens; in short: as §2
[7] = test system: MRC5; experiment: Cytotoxicity on MRC-5 cells at 3.13 uM; assay type: functional; details: Homo sapiens; in short: as §2
[8] = test system: MRC5; experiment: Cytotoxicity on MRC-5 cells at 6.25 uM; assay type: functional; details: Homo sapiens; in short: as §2
[9] = test system: Plasmodium falciparum; experiment: Parasite growth inhibition against Plasmodium falciparum W2; assay type: functional, organism-based
In short: (§3)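 Asynchronous cultures of each strain on human erythrocytes (0.5% parasitemia, 1% final hematocrit) were exposed to serially diluted drug for 24 h at 37 °C. Then 0.5 µCi [3H]hypoxanthine per well was added for 24 h. Incorporation was compared with a drug-free control on the same plate. IC50 was taken from the concentration-response curve as the mean of several independent experiments. DMSO was at most 0.1%.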

[10] = test system: Plasmodium falciparum; experiment: Parasite growth inhibition against Plasmodium falciparum F32A; assay type: functional, organism-based; in short: as §3
[11] = test system: Plasmodium falciparum; experiment: Parasite growth inhibition against Plasmodium falciparum FCM29; assay type: functional, organism-based; in short: as §3
[12] = test system: Plasmodium falciparum; experiment: Parasite growth inhibition against Plasmodium falciparum FCR3; assay type: functional, organism-based; in short: as §3
[13] = test system: Plasmodium falciparum; experiment: In vitro sensitivity for Plasmodium falciparum FcB1R; assay type: functional, organism-based
In short: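 Asynchronous P. falciparum cultures in human erythrocytes (0.5% parasitemia, 1% haematocrit) exposed to serially diluted drug for 24 h at 37 °C. [3H]hypoxanthine (0.5 µCi/well) then added for a further 24 h. Uptake compared with drug-free controls on the same plate. IC50 taken from the concentration–response curve, averaged over independent experiments. DMSO ≤0.1%.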

[14] = test system: Plasmodium falciparum; experiment: Parasite growth inhibition against Plasmodium falciparum GP1; assay type: functional, organism-based; in short: as §3
[15] = test system: Plasmodium falciparum; experiment: Growth inhibition against chloroquine-resistant Plasmodium falciparum K1; assay type: functional, organism-based; in short: as §3
[16] = test system: Trypanosoma cruzi; experiment: Percentage of activity against Trypanosoma cruzi at 1.56 uM; assay type: functional
In short: (§4)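 Mouse peritoneal macrophages, 30 000/well, infected after 24 h with about 100 000 T. cruzi trypomastigotes per well plus 2-fold drug dilutions (12.5–1.56 µM). Incubated 4 days at 37 °C, 5% CO2. Methanol-fixed, Giemsa-stained and scored microscopically as % reduction of total parasite load (free trypomastigotes plus intracellular amastigotes) versus untreated controls.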

[17] = test system: Trypanosoma cruzi; experiment: Percentage of activity against Trypanosoma cruzi at 12.5 uM; Toxic upon mouse primary peritoneal macrophages; assay type: functional, organism-based; in short: as §4
[18] = test system: Trypanosoma cruzi; experiment: Percentage of activity against Trypanosoma cruzi at 3.13 uM; assay type: functional; in short: as §4
[19] = test system: Trypanosoma cruzi; experiment: (§5) In Vitro evaluation for the percentage of activity towards Trypanosoma cruzi at 6.25 uM Concentration; Toxic upon mouse primary peritoneal macrophages; assay type: functional, organism-based; in short: as §4
[20] = test system: Trypanosoma brucei; experiment: Percentage of activity against Trypanosoma brucei at 6.25 uM; assay type: functional
In short: (§6)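 Bloodstream-form T. brucei in HMI-9 medium, 10 000 parasites/well, exposed to 12.5, 6.25, 3.13 and 1.56 µM drug for 4 days. Read-out is % inhibition of parasite multiplication. Macrophage toxicity judged on mouse primary peritoneal macrophages.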

[21] = test system: Trypanosoma brucei; experiment: Percentage of activity against Trypanosoma brucei at 1.56 uM; assay type: functional; in short: as §6
[22] = test system: Trypanosoma brucei; experiment: Percentage of activity against Trypanosoma brucei at 3.13 uM; assay type: functional; in short: as §6
[23] = test system: Plasmodium falciparum; experiment: Growth inhibition of chloroquine-sensitive Plasmodium falciparum 3D7
[24] = test system: Leishmania infantum; experiment: (§7) In Vitro evaluation for the percentage of activity towards Leishmania infantum at 3.13 uM Concentration; Toxic upon mouse primary peritoneal macrophages; assay type: functional, organism-based; in short: as §1
[25] = test system: Leishmania infantum; experiment: (§8) In Vitro evaluation for the percentage of activity towards Leishmania infantum at 1.56 uM Concentration; Toxic upon mouse primary peritoneal macrophages; assay type: functional, organism-based; in short: as §1
[26] = test system: Trypanosoma cruzi; experiment: (§9) In Vitro evaluation for the percentage of activity towards Trypanosoma cruzi at 3.13 uM Concentration; Toxic upon mouse primary peritoneal macrophages; assay type: functional, organism-based; in short: as §4
[27] = test system: Trypanosoma brucei; experiment: In Vitro evaluation for the percentage of activity towards Trypanosoma brucei at 3.13 uM Concentration; assay type: functional; in short: as §6
[28] = test system: MRC5; experiment: In Vitro cytotoxicity on MRC-5 cells; assay type: functional; details: Homo sapiens; in short: as §2
[29] = test system: Trypanosoma brucei; experiment: In Vitro inhibition concentration against Trypomastigote form of Trypanosoma brucei; assay type: functional, organism-based
In short: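 Bloodstream-form trypomastigotes were grown in HMI-9 medium. 10 000 parasites per well were incubated with drug at 12.5, 6.25, 3.13 and 1.56 µM for 4 days, and parasite multiplication was assessed.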

[30] = test system: Leishmania infantum; experiment: as §7; assay type: organism-based; in short: as §1
[31] = test system: Leishmania infantum; experiment: In Vitro evaluation for the percentage of activity towards Leishmania infantum 6.25 uM Concentration; Toxic upon mouse primary peritoneal macrophages; assay type: organism-based; in short: as §1
[32] = test system: Leishmania infantum; experiment: as §8; assay type: organism-based; in short: as §1
[33] = test system: Leishmania infantum; experiment: In Vitro evaluation for the percentage of activity towards Leishmania infantum at 12.5 uM Concentration; Toxic upon mouse primary peritoneal macrophages; assay type: organism-based; in short: as §1
[34] = test system: Trypanosoma cruzi; experiment: In Vitro evaluation for the percentage of activity towards Trypanosoma cruzi at 1.56 uM Concentration; Toxic upon mouse primary peritoneal macrophages; assay type: functional; in short: as §4
[35] = test system: Trypanosoma cruzi; experiment: In Vitro evaluation for the percentage of activity towards Trypanosoma cruzi at 12.5 uM Concentration; Toxic upon mouse primary peritoneal macrophages; assay type: organism-based; in short: as §4
[36] = test system: Trypanosoma cruzi; experiment: as §9; assay type: ADME, organism-based; in short: as §4
[37] = test system: Trypanosoma cruzi; experiment: as §5; assay type: ADME, organism-based; in short: as §4
[38] = test system: Trypanosoma brucei; experiment: Percentage of activity against Trypanosoma brucei at 12.5 uM; assay type: functional; in short: as §6
[39] = test system: Leishmania infantum; experiment: In Vitro inhibition concentration against Amastigote form of Leishmania infantum

IC50 [13]	Compound	Cytotoxicity [1]	Cytotoxicity [3]	cytotoxicity at 12.5 µM [5]	cytotoxicity at 25 µM [6]	cytotoxicity at 3.13 µM [7]	cytotoxicity at 6.25 µM [8]	Parasite load reduction [16]	Cytotoxicity [17]	Cytotoxicity [19]	Inhibition of parasite multiplication [20]	Percent inhibition of parasite multiplication [21]	Parasite growth inhibition [22]	CC50 [28]	also measured
39 nM	COc1ccc2nc3cc(Cl)ccc3c(NCCCN(CCCNc3c4ccc(Cl)cc4nc4ccc(OC)cc34)C(=O)CCN(C)C)c2c1	Toxic	Toxic	40%	54%	30%	39%	40%	Toxic	Toxic	100%	100%			Cytotoxicity [24]: Toxic; Cytotoxicity [25]: Toxic; Cytotoxicity [26]: Toxic; Cytotoxicity [27]: 100%
	Nc1nc(N)nc(Nc2ccc([As]3SCC(CO)S3)cc2)n1 (stereo not given) [MELARSOPROL]													12500 nM	IC50 [29]: 200 nM
40 nM	COc1ccc2nc3cc(Cl)ccc3c(NCCCN(CCCNc3c4ccc(Cl)cc4nc4ccc(OC)cc34)C(=O)CCC(N)=O)c2c1			100%	100%	100%	100%				100%	100%	100%		Cytotoxicity [30]: Toxic; Cytotoxicity [31]: Toxic; Cytotoxicity [32]: Toxic; Cytotoxicity [33]: Toxic; Cytotoxicity [34]: 95%; Cytotoxicity [35]: Toxic; Cytotoxicity [36]: Toxic; Cytotoxicity [37]: Toxic; Inhibition of parasite multiplication [38]: 100%
	C[C@@H]1[C@H](O)[C@@H](C)/C=C/C=C/C=C/C=C/C=C/C=C/C=C/[C@H](O[C@@H]2O[C@H](C)[C@@H](O)[C@H](N)[C@@H]2O)C[C@@H]2O[C@](O)(C[C@@H](O)C[C@@H](O)[C@H](O)CC[C@@H](O)C[C@@H](O)CC(=O)O[C@H]1C)C[C@H](O)[C@H]2C(=O)O [AMPHOTERICIN B]													25000 nM	IC50 [39]: 50 nM

Compound	IC50 [13]	Cytotoxicity [1]	Cytotoxicity [3]	cytotoxicity at 12.5 µM [5]	cytotoxicity at 25 µM [6]	cytotoxicity at 3.13 µM [7]	cytotoxicity at 6.25 µM [8]	Parasite load reduction [16]	Cytotoxicity [17]	Cytotoxicity [19]	Inhibition of parasite multiplication [20]	Percent inhibition of parasite multiplication [21]	Parasite growth inhibition [22]	CC50 [28]	also measured
COc1ccc2nc3cc(Cl)ccc3c(NCCCN(CCCNc3c4ccc(Cl)cc4nc4ccc(OC)cc34)C(=O)C(CC(C)C)NC(=O)OC(C)(C)C)c2c1 (stereo not given)	27 nM	Toxic	Toxic	49%	55%	42%	47%	40%	Toxic	Toxic	100%	100%	100%		Antileishmanial activity (% reduction of parasite load) [2]: 90%; Percent antileishmanial activity (reduction of parasite load) [4]: 95%; IC50 [9]: 15 nM; IC50 [10]: 52 nM; IC50 [11]: 13 nM; IC50 [12]: 17 nM; IC50 [14]: 63 nM; IC50 [15]: 14 nM; Reduction of T. cruzi parasite load [18]: 80%; IC50 [23]: 48 nM
